Drawing on ChEMBL document CHEMBL4024754, “Development of Potent, Protease-Resistant Agonists of the Parathyroid Hormone Receptor with Broad β Residue Distribution” (J Med Chem, 2017), this text covers fold change (FC) and Activity for seven compounds.

Calls of active or inactive are those of the source. The rule behind the calls is not given here.

The target in assay [1] is T1, Parathyroid hormone/parathyroid hormone-related peptide receptor (Homo sapiens) (UniProt Q03431).
T1 sequence (whole entry): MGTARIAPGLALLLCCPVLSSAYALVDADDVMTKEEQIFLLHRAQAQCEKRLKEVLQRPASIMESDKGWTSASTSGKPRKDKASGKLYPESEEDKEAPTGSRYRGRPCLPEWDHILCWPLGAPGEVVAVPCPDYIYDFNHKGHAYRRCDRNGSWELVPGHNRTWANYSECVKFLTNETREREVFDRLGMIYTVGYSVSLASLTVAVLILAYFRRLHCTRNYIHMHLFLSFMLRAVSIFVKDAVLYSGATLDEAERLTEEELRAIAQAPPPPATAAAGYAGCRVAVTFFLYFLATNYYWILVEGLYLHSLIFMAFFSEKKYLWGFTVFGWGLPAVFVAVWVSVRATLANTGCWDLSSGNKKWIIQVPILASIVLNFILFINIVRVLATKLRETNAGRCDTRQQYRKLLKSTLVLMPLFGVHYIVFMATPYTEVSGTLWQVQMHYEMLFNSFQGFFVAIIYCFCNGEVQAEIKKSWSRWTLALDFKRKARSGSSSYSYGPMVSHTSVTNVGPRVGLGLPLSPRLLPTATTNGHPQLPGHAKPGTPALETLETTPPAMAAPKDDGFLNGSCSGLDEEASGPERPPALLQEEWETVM
Briefly: Agonist activity at human PTH1 receptor expressed in human GP2.3 cells assessed as induction of cAMP after 12 to 20 mins by luciferase reporter gene assay relative to PTH(1 to 34 residues)-NH2. The format is functional, cell-based. For orientation: Reporter assays use an easily measured gene product as a stand-in for the process of interest.

Assay [2] addresses T1, Parathyroid hormone/parathyroid hormone-related peptide receptor (Homo sapiens). Briefly: Agonist activity at extracellular domain truncate human PTH1 receptor expressed in GD5 cells assessed as induction of cAMP after 12 to 20 mins by luciferase reporter gene assay. The format is functional, cell-based. In a few lines:
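HEK293-derived lines stably expressing Glosensor cAMP reporter plus full-length human PTHR1 (GP2.3) or ECD-truncated PTHR1 (GD5). Confluent monolayers preincubated at room temperature in CO2-independent medium with 0.5 mM D-luciferin until baseline stable (30 min), then varied agonist concentrations added. Maximal luminescence (12−20 min) used for sigmoidal variable-slope fits.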

In the case of `CC[C@H](C)[C@H](NC(=O)C[C@@H](CCC(=O)O)NC(=O)[C@H](CO)NC(=O)[C@@H](NC(=O)[C@@H](N)CO)C(C)C)C(=O)N[C@@H](CCC(N)=O)C(=O)N[C@@H](CC(C)C)C(=O)N[C@@H](CCSC)C(=O)N[C@@H](Cc1cnc[nH]1)C(=O)N[C@@H](CC(N)=O)C(=O)N[C@@H](CC(C)C)C(=O)NCC(=O)N[C@@H](CCCCN)C(=O)N[C@@H](Cc1cnc[nH]1)C(=O)N[C@@H](CC(C)C)C(=O)N[C@@H](CC(N)=O)C(=O)N[C@@H](CO)C(=O)N[C@@H](CCSC)C(=O)N[C@@H](CCC(=O)O)C(=O)N[C@@H](CCCNC(=N)N)C(=O)N[C@H](C(=O)N[C@@H](CCC(=O)O)C(=O)N[C@@H](Cc1c[nH]c2ccccc12)C(=O)N[C@@H](CC(C)C)C(=O)N[C@@H](CCCNC(=N)N)C(=O)N[C@@H](CCCCN)C(=O)N[C@@H](CCCCN)C(=O)N[C@@H](CC(C)C)C(=O)N[C@@H](CCC(N)=O)C(=O)N[C@@H](CC(=O)O)C(=O)N[C@H](C(=O)N[C@@H](Cc1cnc[nH]1)C(=O)N[C@@H](CC(N)=O)C(=O)N[C@@H](Cc1ccccc1)C(N)=O)C(C)C)C(C)C`, the fold change (FC) in assay [1] was 108. Besides, the outcome in assay [2] was Active.

Regarding `CC[C@H](C)[C@H](NC(=O)[C@H](CCC(=O)O)NC(=O)[C@H](CO)NC(=O)[C@@H](NC(=O)[C@@H](N)CO)C(C)C)C(=O)N[C@@H](CCC(N)=O)C(=O)N[C@H](CC(=O)N[C@@H](CCSC)C(=O)N[C@@H](Cc1cnc[nH]1)C(=O)N[C@@H](CC(N)=O)C(=O)N[C@@H](CC(C)C)C(=O)NCC(=O)N[C@@H](CCCCN)C(=O)N[C@@H](Cc1cnc[nH]1)C(=O)N[C@@H](CC(C)C)C(=O)N[C@@H](CC(N)=O)C(=O)N[C@@H](CO)C(=O)N[C@@H](CCSC)C(=O)N[C@@H](CCC(=O)O)C(=O)N[C@@H](CCCNC(=N)N)C(=O)N[C@H](C(=O)N[C@@H](CCC(=O)O)C(=O)N[C@@H](Cc1c[nH]c2ccccc12)C(=O)N[C@@H](CC(C)C)C(=O)N[C@@H](CCCNC(=N)N)C(=O)N[C@@H](CCCCN)C(=O)N[C@@H](CCCCN)C(=O)N[C@@H](CC(C)C)C(=O)N[C@@H](CCC(N)=O)C(=O)N[C@@H](CC(=O)O)C(=O)N[C@H](C(=O)N[C@@H](Cc1cnc[nH]1)C(=O)N[C@@H](CC(N)=O)C(=O)N[C@@H](Cc1ccccc1)C(N)=O)C(C)C)C(C)C)CC(C)C`, the fold change (FC) in assay [1] amounted to 12. Moreover, in assay [2], the outcome was Active.

As for `CC[C@H](C)[C@H](NC(=O)[C@H](CCC(=O)O)NC(=O)[C@H](CO)NC(=O)[C@@H](NC(=O)[C@@H](N)CO)C(C)C)C(=O)N[C@@H](CCC(N)=O)C(=O)N[C@@H](CC(C)C)C(=O)N[C@@H](CCSC)CC(=O)N[C@@H](Cc1cnc[nH]1)C(=O)N[C@@H](CC(N)=O)C(=O)N[C@@H](CC(C)C)C(=O)NCC(=O)N[C@@H](CCCCN)C(=O)N[C@@H](Cc1cnc[nH]1)C(=O)N[C@@H](CC(C)C)C(=O)N[C@@H](CC(N)=O)C(=O)N[C@@H](CO)C(=O)N[C@@H](CCSC)C(=O)N[C@@H](CCC(=O)O)C(=O)N[C@@H](CCCNC(=N)N)C(=O)N[C@H](C(=O)N[C@@H](CCC(=O)O)C(=O)N[C@@H](Cc1c[nH]c2ccccc12)C(=O)N[C@@H](CC(C)C)C(=O)N[C@@H](CCCNC(=N)N)C(=O)N[C@@H](CCCCN)C(=O)N[C@@H](CCCCN)C(=O)N[C@@H](CC(C)C)C(=O)N[C@@H](CCC(N)=O)C(=O)N[C@@H](CC(=O)O)C(=O)N[C@H](C(=O)N[C@@H](Cc1cnc[nH]1)C(=O)N[C@@H](CC(N)=O)C(=O)N[C@@H](Cc1ccccc1)C(N)=O)C(C)C)C(C)C`, the fold change (FC) in assay [1] worked out at 205. The result in assay [2] was Active.

As for `CC[C@H](C)[C@H](NC(=O)[C@H](CCC(=O)O)NC(=O)C[C@H](CO)NC(=O)[C@@H](NC(=O)[C@@H](N)CO)C(C)C)C(=O)N[C@@H](CCC(N)=O)C(=O)N[C@@H](CC(C)C)C(=O)N[C@@H](CCSC)C(=O)N[C@@H](Cc1cnc[nH]1)C(=O)N[C@@H](CC(N)=O)C(=O)N[C@@H](CC(C)C)C(=O)NCC(=O)N[C@@H](CCCCN)C(=O)N[C@@H](Cc1cnc[nH]1)C(=O)N[C@@H](CC(C)C)C(=O)N[C@@H](CC(N)=O)C(=O)N[C@@H](CO)C(=O)N[C@@H](CCSC)C(=O)N[C@@H](CCC(=O)O)C(=O)N[C@@H](CCCNC(=N)N)C(=O)N[C@H](C(=O)N[C@@H](CCC(=O)O)C(=O)N[C@@H](Cc1c[nH]c2ccccc12)C(=O)N[C@@H](CC(C)C)C(=O)N[C@@H](CCCNC(=N)N)C(=O)N[C@@H](CCCCN)C(=O)N[C@@H](CCCCN)C(=O)N[C@@H](CC(C)C)C(=O)N[C@@H](CCC(N)=O)C(=O)N[C@@H](CC(=O)O)C(=O)N[C@H](C(=O)N[C@@H](Cc1cnc[nH]1)C(=O)N[C@@H](CC(N)=O)C(=O)N[C@@H](Cc1ccccc1)C(N)=O)C(C)C)C(C)C`, the fold change (FC) in assay [1] came to 55. Also, in assay [2], the result was Active.

Regarding `CC[C@H](C)[C@H](NC(=O)[C@H](CCC(=O)O)NC(=O)[C@H](CO)NC(=O)C[C@@H](NC(=O)[C@@H](N)CO)C(C)C)C(=O)N[C@@H](CCC(N)=O)C(=O)N[C@@H](CC(C)C)C(=O)N[C@@H](CCSC)C(=O)N[C@@H](Cc1cnc[nH]1)C(=O)N[C@@H](CC(N)=O)C(=O)N[C@@H](CC(C)C)C(=O)NCC(=O)N[C@@H](CCCCN)C(=O)N[C@@H](Cc1cnc[nH]1)C(=O)N[C@@H](CC(C)C)C(=O)N[C@@H](CC(N)=O)C(=O)N[C@@H](CO)C(=O)N[C@@H](CCSC)C(=O)N[C@@H](CCC(=O)O)C(=O)N[C@@H](CCCNC(=N)N)C(=O)N[C@H](C(=O)N[C@@H](CCC(=O)O)C(=O)N[C@@H](Cc1c[nH]c2ccccc12)C(=O)N[C@@H](CC(C)C)C(=O)N[C@@H](CCCNC(=N)N)C(=O)N[C@@H](CCCCN)C(=O)N[C@@H](CCCCN)C(=O)N[C@@H](CC(C)C)C(=O)N[C@@H](CCC(N)=O)C(=O)N[C@@H](CC(=O)O)C(=O)N[C@H](C(=O)N[C@@H](Cc1cnc[nH]1)C(=O)N[C@@H](CC(N)=O)C(=O)N[C@@H](Cc1ccccc1)C(N)=O)C(C)C)C(C)C`, the fold change (FC) in assay [1] was found to be 3.2. In assay [2], the result was Active.

For the compound `CC[C@H](C)[C@@H](CC(=O)N[C@@H](CCC(N)=O)C(=O)N[C@@H](CC(C)C)C(=O)N[C@@H](CCSC)C(=O)N[C@@H](Cc1cnc[nH]1)C(=O)N[C@@H](CC(N)=O)C(=O)N[C@@H](CC(C)C)C(=O)NCC(=O)N[C@@H](CCCCN)C(=O)N[C@@H](Cc1cnc[nH]1)C(=O)N[C@@H](CC(C)C)C(=O)N[C@@H](CC(N)=O)C(=O)N[C@@H](CO)C(=O)N[C@@H](CCSC)C(=O)N[C@@H](CCC(=O)O)C(=O)N[C@@H](CCCNC(=N)N)C(=O)N[C@H](C(=O)N[C@@H](CCC(=O)O)C(=O)N[C@@H](Cc1c[nH]c2ccccc12)C(=O)N[C@@H](CC(C)C)C(=O)N[C@@H](CCCNC(=N)N)C(=O)N[C@@H](CCCCN)C(=O)N[C@@H](CCCCN)C(=O)N[C@@H](CC(C)C)C(=O)N[C@@H](CCC(N)=O)C(=O)N[C@@H](CC(=O)O)C(=O)N[C@H](C(=O)N[C@@H](Cc1cnc[nH]1)C(=O)N[C@@H](CC(N)=O)C(=O)N[C@@H](Cc1ccccc1)C(N)=O)C(C)C)C(C)C)NC(=O)[C@H](CCC(=O)O)NC(=O)[C@H](CO)NC(=O)[C@@H](NC(=O)[C@@H](N)CO)C(C)C`, in assay [1], the fold change (FC) stood at 28. Further, the result in assay [2] was Active.

In the case of `CC[C@H](C)[C@H](NC(=O)[C@H](CCC(=O)O)NC(=O)[C@H](CO)NC(=O)[C@@H](NC(=O)[C@@H](N)CO)C(C)C)C(=O)N[C@@H](CCC(N)=O)CC(=O)N[C@@H](CC(C)C)C(=O)N[C@@H](CCSC)C(=O)N[C@@H](Cc1cnc[nH]1)C(=O)N[C@@H](CC(N)=O)C(=O)N[C@@H](CC(C)C)C(=O)NCC(=O)N[C@@H](CCCCN)C(=O)N[C@@H](Cc1cnc[nH]1)C(=O)N[C@@H](CC(C)C)C(=O)N[C@@H](CC(N)=O)C(=O)N[C@@H](CO)C(=O)N[C@@H](CCSC)C(=O)N[C@@H](CCC(=O)O)C(=O)N[C@@H](CCCNC(=N)N)C(=O)N[C@H](C(=O)N[C@@H](CCC(=O)O)C(=O)N[C@@H](Cc1c[nH]c2ccccc12)C(=O)N[C@@H](CC(C)C)C(=O)N[C@@H](CCCNC(=N)N)C(=O)N[C@@H](CCCCN)C(=O)N[C@@H](CCCCN)C(=O)N[C@@H](CC(C)C)C(=O)N[C@@H](CCC(N)=O)C(=O)N[C@@H](CC(=O)O)C(=O)N[C@H](C(=O)N[C@@H](Cc1cnc[nH]1)C(=O)N[C@@H](CC(N)=O)C(=O)N[C@@H](Cc1ccccc1)C(N)=O)C(C)C)C(C)C`, the fold change (FC) in assay [1] was determined as 160. Also, the result in assay [2] was Active.
